Data set [1] in a line: The minimum cytotoxic concentration (MCC) reducing cell viability on WISH cells. Format: cell-based. The conditions noted are these: human. The method in brief: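 Uninfected WISH cell monolayers, grown 18–24 h, were given serial 2-fold drug dilutions (cells + medium + drug) and incubated at 33 °C for 72 h. Cells were examined microscopically.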
The next data set concerns L1210. Kind of data set: In vitro inhibition of L1210 leukemia cell growth. Type of data set: functional. As to conditions: Mus musculus, read-out: ID50 (the source's name).
Data set [2] in a line: (§1) The antiviral index is defined as MCC/MIC. Type of data set: functional.
The subject of a further data set is Enterovirus. Kind of data set: The minimum inhibitory concentration (MIC) required to inhibit rhinovirus type 34 induced cytopathic effect (CPE) on WISH cells. Type of data set: functional. Summed up: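 WISH cells grown 18–24 h to monolayers. Serial 2-fold drug dilutions applied, then 320 CCID50 of rhinovirus type 34 added; sealed plates incubated 72 h at 33 °C. Cell, virus and toxicity controls included.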
On the technique in general: Cytopathic effects are the visible damage that an infection or toxin causes in cultured cells.

Data set [3] relates to Mus musculus. Kind of data set: Compound (400 mg/kg) was tested against intraperitoneally implanted P388 leukemia in mice. Type of data set: functional. Summed up:
(§2)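 CD2F1 mice, groups of six, inoculated ip with 10⁶ P388 leukemia cells; ip treatment started 24 h after inoculation, once daily for 5 days. Read-out is %T/C = (mean survival time of treated mice in days / mean survival time of controls) × 100, with ≥120 taken as moderate activity.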

For data set [4], the system named is Mus musculus. Description: Compound (200 mg/kg) was tested against intraperitoneally implanted P388 leukemia in mice. Format: functional. Summed up: as §2
Data set [5] deals with Mus musculus. Kind of data set: Compound (100 mg/kg) was tested against intraperitoneally implanted P388 leukemia in mice. Format: functional. The method in brief:
as §2

Data set [6] is filed under the species Mus musculus. Kind of data set: Mean weight change (day 5 wt minus day 1 wt) of the treated mice to the mean weight change of the control mice in grams. Format: functional. Summed up: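 CD2F1 mice given 10⁶ P388 cells ip, then ip treatment once daily for 5 days starting at 24 h. Toxicity is the mean weight change (day 5 minus day 1) of treated mice minus that of control mice, in grams.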

Data set [7] deals with Mus musculus. Kind of data set: Compound (600 mg/kg) was tested against intraperitoneally implanted P388 leukemia in mice. Type of data set: functional. The method in brief: as §2
A short description of data set [8]: as §1. Format: ADME. The conditions noted are these: read-out: Antiviral index. The method in brief:
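Rhinovirus type 34 on WISH cell monolayers grown 18–24 h. Serial 2-fold drug dilutions were added with 320 CCID50 of virus and incubated at 33 °C for 72 h. CPE was scored microscopically on a 0–4 scale. […] AI = MCC/MIC.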

In data set [9] the test system is Mus musculus. Description: Compound (50 mg/kg) was tested against intraperitoneally implanted P388 leukemia in mice. Format: functional. Summed up: as §2

Structures are written as SMILES. ≈ marks a conversion by molar mass, not a printed value. A value given as a limit tells only on which side of the number the result lay.

In turn, `O=c1c(Br)c(O)ccn1C1O[C@H](CO)[C@@H](O)[C@H]1O` (some centres not stated) yielded an MCC in data set [1] of over 1000 µg/mL.

For the compound `Nc1cc(=O)n(C2O[C@H](CO)[C@@H](O)[C@H]2O)cc1F` (some centres not stated), in data set [1], the MCC came out at 800 µg/mL.

Turning to `Nc1ccn([C@@H]2O[C@H](CO)[C@@H](O)[C@H]2O)c(=O)c1`, the MCC in data set [1] turned out to be 400 µg/mL. The IC50 in the data set on L1210 turned out to be 28.6 µM. This compound also had an Antiviral index in data set [2] of 125. This compound also yielded an MIC in the data set on Enterovirus of 3.2 µg/mL (≈ 13.2 µM).

Turning to `Nc1ccn(C2O[C@H](CO)[C@@H](O)[C@H]2O)c(=O)c1Cl` (some centres not stated), the MCC in [1] turned out to be 400 µg/mL. Also, the IC50 in the data set on L1210 was over 36.1 µM. This compound also had an Antiviral index in data set [2] of 7.5. In the data set on Enterovirus, this compound came in with an MIC of 53.7 µg/mL (≈ 194 µM).

In data set [1], `Nc1c(F)cn(C2O[C@H](CO)[C@@H](O)[C@H]2O)c(=O)c1F` (some centres not stated) showed an MCC of 400 µg/mL. Further, the IC50 with L1210 is over 35.9 µM. Also, in data set [2], the Antiviral index stood at 14.1. Also, the MIC with Enterovirus stood at 28.3 µg/mL (≈ 102 µM).

Take `O=c1cc(O)ccn1[C@@H]1O[C@H](CO)[C@@H](O)[C@H]1O`: the MCC in data set [1] was determined as 400 µg/mL.

On to `O=c1c(Cl)c(O)ccn1C1O[C@H](CO)[C@@H](O)[C@H]1O` (some centres not stated), for which, in data set [1], the MCC is over 1000 µg/mL.

Take `Nc1ccn(C2O[C@H](CO)[C@@H](O)[C@H]2O)c(=O)c1Br` (some centres not stated): the MCC in data set [1] amounted to 800 µg/mL. Also, the IC50 in the data set with L1210 was over 31.1 µM. The Antiviral index in [2] is given as 4.6. This compound also gave an MIC in the data set on Enterovirus of 173 µg/mL (≈ 540 µM).

Consider `Nc1ccn(C2O[C@H](CO)[C@@H](O)[C@H]2O)c(=O)c1F` (some centres not stated), for which the T/C in the data set on Mus musculus [3] is listed as 177; in the data set on Mus musculus [4], 158; with Mus musculus [5] it was 149; with Mus musculus [7], 185; in the data set on Mus musculus [9], 133. Further, the MCC in [1] is 400 µg/mL. For the same compound, the IC50 in the data set on L1210 stood at 11.8 µM. Also, the Weight change in the data set filed under Mus musculus [6] was -3.4 (not active) [middle of 5 runs]. The selectivity ratio in data set [8] came to 308. The compound also gave an MIC in the data set with Enterovirus of 1.3 µg/mL (≈ 5 µM).

In the case of `Nc1ccn(C2O[C@H](CO)[C@@H](O)[C@H]2O)c(=O)c1[N+](=O)[O-]` (some centres not stated), in data set [1], the MCC was over 1000 µg/mL.

As for `O=c1c([N+](=O)[O-])c(O)ccn1C1O[C@H](CO)[C@@H](O)[C@H]1O` (some centres not stated), the MCC in data set [1] was 400 µg/mL.
